Compound activity (PubChem BioAssay)
Shown is part of a subset that was picked to be rich in hits.
L major viab = Leishmania major promastigote growth inhibition, primary screen; Leishmania major promastigotes, resazurin fluorescence viability; inhibition, % at 10 µM; hit rate 9% among 200,000; AID 1063, 2008; in the data active = inhibition above about 50%;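 note: promastigotes grown with compound for 44 hours at 28 °C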
S1P3 antag = S1P3 receptor antagonists, primary screen, cell-based; Sphingosine 1-phosphate receptor 3 (Homo sapiens), Q99500; CHO S1P3 NFAT-BLA reporter, FRET fluorescence, antagonist mode; inhibition, % at 4.98 µM; hit rate 0.27% among 170,000; AID 485, 2006;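 active = inhibition above the plate cutoff, the mean inhibition of test wells on that plate plus 3 SD, cut at about 28% in these data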;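 note: cells challenged with S1P at its EC80 of 0.8 µM; blue over green emission ratio from cleaved BLA substrate after 4 h stimulation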
S1P4 antagonist = S1P4 receptor antagonists, primary screen, cell-based; Sphingosine 1-phosphate receptor 4 (Homo sapiens), O95977; S1P4-expressing cells, antagonist mode, reporter read-out; inhibition, % at 4.98 µM; hit rate 0.26% among 220,000; AID 1510, 2009; in the data active = inhibition above about 29%
Target sequence (O95977 whole entry, looked up): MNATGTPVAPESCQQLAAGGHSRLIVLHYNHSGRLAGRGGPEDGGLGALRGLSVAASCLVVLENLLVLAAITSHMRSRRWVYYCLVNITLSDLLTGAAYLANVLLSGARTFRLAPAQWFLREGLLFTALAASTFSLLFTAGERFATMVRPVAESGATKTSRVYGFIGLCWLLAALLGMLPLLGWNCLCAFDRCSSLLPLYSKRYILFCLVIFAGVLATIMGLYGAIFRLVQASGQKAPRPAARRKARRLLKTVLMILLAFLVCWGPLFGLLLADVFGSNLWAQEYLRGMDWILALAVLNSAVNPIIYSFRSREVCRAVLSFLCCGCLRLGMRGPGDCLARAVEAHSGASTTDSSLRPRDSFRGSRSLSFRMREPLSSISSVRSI
Mdm2 ligase inh = MDM2-luciferase reporter signal enhancers, primary screen, MDM2 E3 ligase inhibitor project, cell-based, luminescence, 1536-well | E3 ubiquitin-protein ligase Mdm2 (Homo sapiens), Q00987 | cell-based MDM2 ubiquitination luciferase reporter, 2 h; 0 = plate control, 100 = twice control, blank-subtracted | signal enhancement, % at 5 µM | hit rate 0.11% among 210,000 | AID 1230, 2008;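 active = signal enhancement of 30% or more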;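 note: luminescence tracks abundance of the self-degrading MDM2-luciferase fusion protein; higher signal means inhibition of MDM2 E3 ligase activity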
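Assay system: mammalian cells stably expressing self-ubiquitinating, self-degrading MDM2 E3–luciferase fusion. Quantity: 2000 cells in each well. Medium: DMEM culture medium. Compound dosing: single-point 5 µM. Timing: cell settling 4 h, compound treatment 2 h, both 37 °C. Technique: luciferase luminescence. Read-out basis: percent signal gain over controls, blank-subtracted. Benchmarks: plate controls and plate blanks.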
S1P4 agonist = S1P4 receptor agonists, primary screen, cell-based; S1P4-expressing cell line, agonist reporter assay; activation, % at 4.98 µM; hit rate 0.35% among 220,000; in the data active = activation above about 11%
Of the large screens only hits and unclear results are named; the others gave an inactive call.

COc1ccc2nc(NC(=O)c3cccnc3SC)sc2c1	L major viab 81
O=C(Nc1cccc(F)c1)NC1CC2CCCC(C1)N2C1CC1 (stereo unspecified)	none
CSc1cccc(NC(=O)CSc2ccc(C)cc2)c1	none (no result: S1P3 antag)
CCN(CC)S(=O)(=O)c1cc(C(=O)OCC(=O)Nc2cccc(Br)c2)ccc1F	none
CCCCc1nc2ccccc2c(N)c1CCC (tested in a mixture with another compound)	L major viab 95
CCn1nc(C(=O)NNC(=O)COc2ccc(OC)cc2)c2ccccc2c1=O	none
Cc1onc(-c2c(F)cccc2Cl)c1C(N)=S	none
OCC1(CCCc2ccccc2)CCN(Cc2ccc(F)cc2)CC1	L major viab 91
CCC(=O)c1ccc(OCC(O)CN2CCCCC2)cc1 (stereo unspecified)	L major viab 66 (no result: S1P3 antag)
O=C(NC1CC2CCCC(C1)N2Cc1ccco1)NC12CC3CC(CC(C3)C1)C2 (stereo unspecified)	L major viab 89
S=C(Nc1cccc(Cl)c1Cl)Nn1cnnc1	none
COc1ccc2c(c1OC)C(=O)N1N=C(c3ccc(Cl)cc3)CC21 (stereo unspecified)	none
O=C(O)c1cccc2cccnc12	none (no result: S1P3 antag)
Cc1cc(C(=O)CN2C(=O)NC(c3ccccc3)(c3ccccc3)C2=O)c(C)n1Cc1ccco1	L major viab 52.2
CCNC(=S)N=Nc1c(O)[nH]c2ccc(C(C)C)cc12	L major viab 78
O=C(CNc1cccc(C(F)(F)F)c1)N/N=C/c1ccccc1C(=O)O	none (no result: L major viab)
COc1ccc(NC(=O)C2CCCN2C(=O)Oc2ccccc2)cc1 (stereo unspecified)	none
N#CC1=C(N)N(c2ccccc2)C2=C(C(=O)CCC2)C1c1cccs1 (stereo unspecified)	L major viab 73
O=C(CSc1cccc[n+]1[O-])CSc1cccc[n+]1[O-]	L major viab 99
CN(C)CCNC(=O)c1cc2sc3ccccc3c2s1	L major viab 84
CCN(CC(=O)Nc1ccc(Cl)c(S(=O)(=O)N(C)C)c1)CC(=O)NC(C)C	none
CSc1ccc(CNc2ccccn2)cc1	none
Cc1ccc(NC2=NC(=S)N(CC#N)C23CCCCC3)cc1	none (no result: S1P3 antag)
Cc1cc(OCC(O)CN2C(C)CCCC2C)ccc1C(C)C (stereo unspecified)	L major viab 97
COc1ccc(C(=O)C(CN2CCCC2)c2ccccc2)cc1 (stereo unspecified)	L major viab 100 (no result: S1P3 antag)
COc1nc(Nc2ccc([N+](=O)[O-])cc2)nc(NC(C)C)n1	L major viab 97
O=C(O)C1(S(=O)(=O)CCC(F)=C(F)F)CC1	none
CSc1ccc(CNc2ccccc2)cc1	L major viab 100 (no result: S1P3 antag)
O=C(COC(=O)Cc1ccc(Cl)cc1Cl)Nc1ccc(OC(F)F)cc1	L major viab 70
Cc1ccc(CC2CC(=O)N(CCc3ccc4c(c3)OCO4)C2=O)cc1 (stereo unspecified)	L major viab 60
Cc1sc2nc(CSc3ccc([N+](=O)[O-])c(C(F)(F)F)c3)[nH]c(=O)c2c1C	none
CCOC(=O)c1[nH]c2c(c1-c1ccccc1)C(=O)CC(c1ccc(OC)c(OC)c1)C2 (stereo unspecified)	L major viab 54 (no result: Mdm2 ligase inh)
Cc1oc(-c2ccc(Cl)cc2)nc1CN1CCC(C(=O)NCCCN2CCOCC2)CC1	L major viab 100.5
O=C(/C=C/c1ccccc1)N1CCN(CCN2C(=O)c3cccc4cccc(c34)C2=O)CC1	L major viab 100
N#Cc1c2n(c(=S)n(-c3ccc(F)cc3)c1=O)CCCCC2	none
CNc1ccc(/C=C/C(=O)c2ccc3c(c2)OCCO3)cc1[N+](=O)[O-]	none
COc1ccc(C(NC(=O)C(C)C)c2c(O)ccc3ccccc23)cc1 (stereo unspecified)	L major viab 96
O=C1c2ccccc2OCOc2ccccc21	none
CC(C)(C)c1ccc(NC(=S)NCCc2ccccn2)cc1	none (no result: L major viab)
OCC1(Cc2cccc(Cl)c2)CCCN(Cc2ccc3cc(F)ccc3n2)C1 (stereo unspecified)	L major viab 55 (no result: Mdm2 ligase inh)
CCOC(=O)C1CCCc2c1[nH]c1c(C(=O)O)cccc21 (stereo unspecified)	none
CSc1cccc(CN2CCC(CO)(Cc3cccc(C(F)(F)F)c3)CC2)c1	L major viab 81
O=S(=O)(c1ccc2c(c1)OCCO2)N1CCN(c2nc(-c3cccnc3)nc3ccccc23)CC1	none
CN1CCN(S(=O)(=O)c2ccc3c4c(cccc24)C(=O)N3)CC1	none
CCn1nc(C)c(CNC(=O)CC2C(=O)NCCN2CC(C)(C)C)c1C (stereo unspecified)	none
C/C(=N\NC(=O)c1cccc(Br)c1)c1cccc(NC(=O)c2ccc(C)o2)c1	L major viab 56.1 (no result: S1P3 antag)
NC(=O)c1cccc(S(=O)(=O)N2CCCCC2)c1	none
COc1ccccc1OCCNc1cc(N2CCCCC2)ccc1[N+](=O)[O-]	none
Oc1c(Cl)cc(Cl)cc1/C=N/Nc1ncc(Br)cn1	L major viab 96.0
CC(C)N=c1scc(-c2cccs2)n1/N=C/c1ccc(O)c(O)c1O	S1P4 agonist 17.5
CC(C)(C)n1nnnc1C(c1ccc(F)cc1)N(Cc1ccc(F)cc1)Cc1ccco1 (stereo unspecified)	none (no result: S1P3 antag)
CC(C)CN1C(=O)c2ccc(NC(=O)Cc3ccccc3)cc2C1=O	none
CN(C)CCCNCCCNC(=O)/C(=N\O)c1ccccc1	none (no result: L major viab)
CC1(C)CC(CCNC(=O)CCl)(c2ccccc2)CCO1 (stereo unspecified)	none (no result: L major viab)
CC1(C)CC2(CC(c3ccc(F)cc3)c3ccc(O)cc3O2)NC(=S)N1 (stereo unspecified)	none (no result: L major viab)
CCNc1ccc(Br)cc(C(=O)/C=C/c2ccc(Cl)cc2Cl)c1=O	L major viab 98 (no result: S1P3 antag)
O=[N+]([O-])c1cc(S(=O)(=O)NCCCN2CCOCC2)ccc1Cl	L major viab 99
NCCOc1ccc(C23CC4CC(CC(C4)C2)C3)cc1	L major viab 101
Cc1ccc(-c2cc(-c3ccc(Cl)cc3)c(C#N)c(N)n2)o1	none
Cc1ccc(NC(=S)NC2CC3CCC(C2)N3Cc2ccco2)cc1C (stereo unspecified)	L major viab 100 (no result: S1P3 antag)
C=CCOC(=O)C1=C(C)Nc2nc3ccccc3n2C1c1ccncc1 (stereo unspecified)	none
CCN(C(=O)CSc1nc2cc(C(F)(F)F)ccc2n1Cc1ccccc1)C1CCS(=O)(=O)C1 (stereo unspecified)	L major viab 98
Cc1c(/C=N\NC(=O)c2ccc([N+](=O)[O-])cc2)cnn1C	none
CC(=O)N1CCc2cc(Br)cc(S(=O)(=O)NCCCN3CCC(C)CC3)c21	L major viab 98.6
C/C(=N/NC(=O)c1sc(=S)n(C)c1C)c1ccccc1	none
CCC(OCC(O)CN1CCN(CCN2C(=O)c3cccc4cccc(c34)C2=O)CC1)c1ccccc1 (stereo unspecified)	L major viab 97
O=C(Oc1cccc2cccnc12)c1ccc(Br)o1	none
CCN(CC)S(=O)(=O)c1ccc(OC)c(NC(=O)CSc2cc(C)ccc2C)c1	L major viab 73
